# ChEMBL document CHEMBL4680191, “Discovery of novel akt1 inhibitor induces autophagy associated death in hepatocellular carcinoma cells” (Eur J Med Chem, 2020)
# Active and inactive are the calls of the source. The calls are words filed in the database; no cut-off is given here.
# Legend:
# Huh-7 [1] = assay: Antitumour activity against human Huh-7 cells xenografted in nude mouse assessed as increase in LC3-2 at 20 to 50 mg/kg, ip up to 15 days by immunohistochemical analysis; format: functional, organism-based; settings: dose 20-50 mg/kg, time day <=15
# How it was run: (§1)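 Tumors came from Huh-7 xenografted nude mice dosed intraperitoneally at 25 or 50 mg/Kg for 15 days. For IHC, sections underwent microwave antigen retrieval (EDTA pH 8.0 or citrate pH 6.0), then primary antibody at 37 °C for 30-40 min. HRP polymer/secondary was applied for 30 min, with DAB development and control IgG.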
# [2] = molecular target: cAMP-dependent protein kinase catalytic subunit alpha (Homo sapiens) (UniProt P17612); assay: Inhibition of full length human PKAcalpha assessed as remaining activity at 1 uM using LRRASLG as substrate incubated for 40 mins by scintillation counting method relative to control
# How it was run: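 Run as an outsourced KinaseProfiler service, with human PKA and Akt1, Akt2 and Akt3 in the same panel. Each compound was tested at a single 1 µM concentration, and the result is reported as kinase activity remaining, as a percentage of control.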
# [3] = Inhibition of full length human Akt1 […] mutant using GRPRTSSFAEGKK as substrate incubated for 40 mins by scintillation counting method
# How it was run: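 Eurofins KinaseProfiler enzymatic assay on human Akt isoforms. IC50 values are the mean of at least three independent replicates ± standard deviation.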
# Hep 3B2 = assay: Cytotoxicity against human Hep3B cells assessed as reduction in cell viability by MTT assay; format: functional, cell-based
# How it was run: (§2)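 Hepatoma cells were grown in DMEM with 10% FBS and streptomycin, then treated with compounds. Viability was read by MTT.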
# Huh-7 [4] = assay: Cytotoxicity against human Huh-7 cells assessed as reduction in cell viability by MTT assay; format: functional, cell-based; how it was run: as §2
# SMMC-7721 = assay: Cytotoxicity against human SMMC-7721 cells assessed as reduction in cell viability by MTT assay; format: functional, cell-based; how it was run: as §2
# Huh-7 [5] = assay: Induction of apoptosis in human Huh-7 cells assessed as early apoptotic cells at 0.1 uM by Annexin V/propidium iodide staining based flow cytometric analysis (reference value: 1.43%); format: functional
# Huh-7 [6] = assay: Induction of apoptosis in human Huh-7 cells assessed as early apoptotic cells at 0.2 uM by Annexin V/propidium iodide staining based flow cytometric analysis (reference value: 1.43%); format: functional
# Huh-7 [7] = assay: Induction of apoptosis in human Huh-7 cells assessed as necrotic cells at 0.1 uM by Annexin V/propidium iodide staining based flow cytometric analysis (reference value: 0.59%); format: functional
# Huh-7 [8] = assay: Induction of apoptosis in human Huh-7 cells assessed as necrotic cells at 0.2 uM by Annexin V/propidium iodide staining based flow cytometric analysis (reference value: 0.59%); format: functional
# [9] = molecular target: Glycogen synthase kinase-3 beta (Homo sapiens) (UniProt P49841); assay: Inhibition of GSK3beta phosphorylation at […] residue in human Huh-7 cells at 0.1 to 0.2 uM by Western blot analysis; format: cell-based; settings: dose 0.1-0.2 µM
# Glycogen synthase kinase-3 beta (Homo sapiens), sequence (P49841 whole entry, looked up): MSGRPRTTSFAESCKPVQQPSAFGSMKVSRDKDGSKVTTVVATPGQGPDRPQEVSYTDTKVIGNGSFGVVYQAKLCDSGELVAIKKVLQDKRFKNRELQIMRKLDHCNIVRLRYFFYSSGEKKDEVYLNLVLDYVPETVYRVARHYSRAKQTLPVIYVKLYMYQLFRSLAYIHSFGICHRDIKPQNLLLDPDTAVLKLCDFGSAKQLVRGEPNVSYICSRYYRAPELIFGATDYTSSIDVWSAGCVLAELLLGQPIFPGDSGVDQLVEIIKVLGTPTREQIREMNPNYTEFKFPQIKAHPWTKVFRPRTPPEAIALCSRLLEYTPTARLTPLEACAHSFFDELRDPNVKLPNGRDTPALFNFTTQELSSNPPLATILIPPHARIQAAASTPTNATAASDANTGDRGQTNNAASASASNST
# How it was run: (§3)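 Huh-7 cells were treated with or without compound. Total protein extracts were separated by SDS-PAGE and transferred to PVDF. Membranes were probed with primary antibodies, then HRP-conjugated secondary antibody (1:10,000), and detected by enhanced chemiluminescence.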
# [10] = Effect on total GDK3beta protein level in human Huh-7 cells at 0.1 to 0.2 uM by Western blot analysis; format: ADME, cell-based; settings: huh-7, 0.2 µM, dose 0.1-0.2 µM; how it was run: as §3
# Huh-7 [11] = assay: Induction of apoptosis in human Huh-7 cells assessed as reduction in Bcl-2 expression at 0.1 to 0.2 uM Western blot analysis; format: functional, cell-based; settings: dose 0.1-0.2 µM; how it was run: as §3
# Huh-7 [12] = assay: Induction of autophagy in human Huh-7 cells assessed as increase in LC3-2 protein expression at 0.1 to 0.2 uM by Western blot analysis; format: functional, cell-based; settings: dose 0.1-0.2 µM; how it was run: as §3
# Huh-7 [13] = assay: Induction of autophagy in human Huh-7 cells assessed as decrease in m-TOR phosphorylation at 0.1 to 0.2 uM by Western blot analysis; format: functional, cell-based; settings: dose 0.1-0.2 µM; how it was run: as §3
# Huh-7 [14] = assay: Induction of autophagy flux arrest in human Huh-7 cells assessed as reduction in LC3 at 0.2 uM by immunofluorescence staining based assay; format: functional, cell-based
# How it was run: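 Huh-7 cells with or without 0.2 µM compound were immunofluorescently co-stained for LC3 (autophagosome) and LAMP1 (lysosome). Co-localization was assessed by fluorescence imaging.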
# Huh-7 [15] = assay: Induction of autophagy in human Huh-7 cells assessed as reduction in cell viability up to 72 hrs in presence of 3-MA by MTT assay; format: functional, cell-based; settings: time hrs <=72
# Huh-7 [16] = assay: Induction of autophagy in human Huh-7 cells assessed as reduction in cell viability up to 72 hrs in presence of Baf-A1 by MTT assay; format: functional, cell-based; settings: time hrs <=72
# Huh-7 [17] = assay: Induction of autophagy in human Huh-7 cells assessed as reduction in cathepsin B activity at 0.2 uM in presence of Baf-A1; format: functional, cell-based
# Huh-7 [18] = assay: Induction of autophagy in human Huh-7 cells assessed as reduction in cathepsin D activity at 0.2 uM in presence of 3-MA; format: functional, cell-based
# Huh-7 [19] = assay: Antitumour activity against human Huh-7 cells xenografted in nude mouse assessed as reduction in tumour growth at […], ip up to 15 days; format: functional, organism-based; settings: time day <=15
# How it was run: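 Nude mice bearing subcutaneous Huh-7 xenografts received 25 or 50 mg/Kg compound intraperitoneally. Tumor volume was followed from day 1 to day 15, with excised tumors weighed at the end. Body weight was also monitored.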
# Huh-7 [20] = assay: Antitumour activity against human Huh-7 cells xenografted in nude mouse assessed as increase in apoptotic cells at […], ip up to 15 days by TUNEL assay; format: functional, organism-based; settings: time day <=15
# How it was run: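 Tumor sections came from Huh-7 xenografted nude mice given 25 or 50 mg/Kg intraperitoneally over 15 days. Apoptotic cells were detected by TUNEL staining.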
# [21] = Effect on total AKT level in human Huh-7 cells xenografted in nude mouse at 20 to 50 mg/kg, ip up to 15 days by immunohistochemical analysis; format: ADME, organism-based; settings: in vivo, 360 h, dose 20-50 mg/kg, time <=15 day; how it was run: as §1
compound,measurement,setting,value
O=C(C(CNC1CCCC1)c1ccc(Cl)cc1)N1CCN(c2ncnc3sc4c(c23)CCC4)CC1 (stereo not drawn),Activity,Huh-7 [1],Active
same,Activity,[2],35%
same,IC50,[3],34 nM
same,IC50,Hep 3B2,131 nM
same,IC50,Huh-7 [4],76 nM
same,IC50,SMMC-7721,386 nM
same,Activity,Huh-7 [5],5.15%
same,Activity,Huh-7 [6],7.1%
same,Activity,Huh-7 [7],2.69%
same,Activity,Huh-7 [8],2.99%
same,inhibition,[9],Active
same,Activity,[10],Non-Toxic
same,Activity,Huh-7 [11],Active
same,Activity,Huh-7 [12],Active
same,Activity,Huh-7 [13],Active
same,Activity,Huh-7 [14],Active
same,Activity,Huh-7 [15],inactive
same,Activity,Huh-7 [16],Active
same,Activity,Huh-7 [17],Active
same,Activity,Huh-7 [18],inactive
same,Activity,Huh-7 [19],Active
same,Activity,Huh-7 [20],Active
same,Activity,[21],Non-Toxic
